In ChEMBL document CHEMBL4184142, “A Naturally Occurring Isoform-Specific Probe for Highly Selective and Sensitive Detection of Human Cytochrome P450 3A5” (J Med Chem, 2017):

B1: Cytochrome P450 3A5 (Homo sapiens) (protein)
chain: MDLIPNLAVETWLLLAVSLVLLYLYGTRTHGLFKRLGIPGPTPLPLLGNVLSYRQGLWKFDTECYKKYGKMWGTYEGQLPVLAITDPDVIRTVLVKECYSVFTNRRSLGPVGFMKSAISLAEDEEWKRIRSLLSPTFTSGKLKEMFPIIAQYGDVLVRNLRREAEKGKPVTLKDIFGAYSMDVITGTSFGVNIDSLNNPQDPFVESTKKFLKFGFLDPLFLSIILFPFLTPVFEALNVSLFPKDTINFLSKSVNRMKKSRLNDKQKHRLDFLQLMIDSQNSKETESHKALSDLELAAQSIIFIFAGYETTSSVLSFTLYELATHPDVQQKLQKEIDAVLPNKAPPTYDAVVQMEYLDMVVNETLRLFPVAIRLERTCKKDVEINGVFIPKGSMVVIPTYALHHDPKYWTEPEEFRPERFSKKKDSIDPYIYTPFGTGPRNCIGMRFALMNMKLALIRVLQNFSFKPCKETQIPLKLDTQGLLQPEKPIVLKVDSRDGTLSGE

What was measured:
Cytochrome P450 3A5 [1] = biological target: T1, Cytochrome P450 3A5 (Homo sapiens, UniProt P20815); assay: Substrate activity at CYP3A5 (unknown origin) assessed as enzyme-mediated compound turnover assessed per pmol protein at 10 uM; type: ADME
Cytochrome P450 3A4 [2] = biological target: T2, Cytochrome P450 3A4 (Homo sapiens, UniProt P08684); assay: Substrate activity at CYP3A4 (unknown origin) assessed as enzyme-mediated compound turnover assessed per pmol protein at 10 uM; type: ADME
T2 sequence (P08684 whole entry): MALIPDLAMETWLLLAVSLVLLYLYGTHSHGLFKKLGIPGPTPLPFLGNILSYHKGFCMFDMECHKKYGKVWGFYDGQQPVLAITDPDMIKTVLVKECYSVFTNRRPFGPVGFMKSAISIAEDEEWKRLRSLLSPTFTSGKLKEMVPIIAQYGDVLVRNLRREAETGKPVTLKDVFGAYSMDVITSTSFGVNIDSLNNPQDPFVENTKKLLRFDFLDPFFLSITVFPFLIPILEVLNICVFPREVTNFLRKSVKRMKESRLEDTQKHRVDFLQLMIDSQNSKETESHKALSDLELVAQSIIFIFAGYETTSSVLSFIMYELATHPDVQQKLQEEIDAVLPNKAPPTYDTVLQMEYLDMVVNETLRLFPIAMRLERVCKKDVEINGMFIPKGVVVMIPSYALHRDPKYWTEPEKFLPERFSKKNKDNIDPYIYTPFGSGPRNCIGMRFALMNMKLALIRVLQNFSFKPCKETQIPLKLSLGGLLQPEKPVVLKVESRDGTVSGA

Cytochrome P450 3A5 [3] = biological target: Cytochrome P450 3A5 (Homo sapiens, UniProt P20815, F210L); assay: (§1) Substrate activity at full length CYP3A5 F210L mutant (unknown origin) expressed in […] assessed as enzyme-mediated benzoic acid (6R,7S)-2,6,10-trihydroxy-1,3,11,12-tetramethoxy-6,7-dimethyl-5,6,7,8-tetrahydro-dibenzo[a,c]cycloocten-5-yl ester formation after 60 mins in presence of NADPH by UFLC-DAD analysis relative to wild type CYP3A5; type: ADME, cell-based; settings: s9, 1 h
Chain of Cytochrome P450 3A5 (Homo sapiens, UniProt P20815, F210L) (P20815 whole entry F210L): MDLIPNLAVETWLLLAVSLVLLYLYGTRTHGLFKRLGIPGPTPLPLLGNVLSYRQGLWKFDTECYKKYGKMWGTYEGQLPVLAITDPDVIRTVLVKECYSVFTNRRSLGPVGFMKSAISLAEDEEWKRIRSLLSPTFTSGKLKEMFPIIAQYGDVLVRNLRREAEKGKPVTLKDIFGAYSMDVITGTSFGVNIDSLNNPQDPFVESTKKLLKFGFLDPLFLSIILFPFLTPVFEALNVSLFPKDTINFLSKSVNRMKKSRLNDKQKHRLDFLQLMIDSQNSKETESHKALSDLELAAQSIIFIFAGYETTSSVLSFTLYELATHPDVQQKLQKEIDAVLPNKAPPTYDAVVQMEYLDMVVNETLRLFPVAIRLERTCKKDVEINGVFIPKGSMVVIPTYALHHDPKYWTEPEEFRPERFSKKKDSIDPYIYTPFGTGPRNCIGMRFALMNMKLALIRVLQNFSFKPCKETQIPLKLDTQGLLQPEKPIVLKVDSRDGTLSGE
Method in brief: (§2)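 Full-length CYP3A4/CYP3A5 cDNA mutants transfected into COS-7 cells (4 μg plasmid per well). After 24 h, cells were sonicated and S9 fractions prepared (9000g supernatant). Incubation: 5 mg/mL S9 and 50 μM substrate in 100 mM potassium phosphate pH 7.4 with NADPH-generating system, 37 °C, 60 min. Stopped with methanol, metabolite quantified by UFLC-DAD.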

[4] = Substrate activity at CYP450 in human liver microsomes with NADPH-generating system assessed as CYP-mediated benzoic acid (6R,7S)-2,6,10-trihydroxy-1,3,11,12-tetramethoxy-6,7-dimethyl-5,6,7,8-tetrahydro-dibenzo[a,c]cycloocten-5-yl ester formation at 5 uM after 25 mins in presence of CYP inhibitor ABT; type: ADME
Method in brief: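 Substrate at 5 μM in pooled HLM (0.2 mg protein/mL) with NADPH-generating system in 100 mM phosphate pH 7.4, 37 °C, with or without inhibitor: ketoconazole 1 μM for CYP3A. CYP3cide 1 μM and ABT 500 μM were preincubated with NADPH-generating system at 37 °C for 25 min. Metabolite quantified by UFLC-DAD. Three experiments in duplicate.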

Cytochrome P450 3A5 [5] = biological target: T1, Cytochrome P450 3A5; assay: Substrate activity at recombinant human CYP3A5 expressed in bactosomes assessed as intrinsic clearance by measuring ratio of Vmax/Km for 2-O-demethylation assessed per pmol protein; type: ADME; settings: recombinant enzyme
Method in brief: (§3)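 Bactosome rhCYP3A4 (40 nM, 20 min) or rhCYP3A5 (20 nM, 5 min) incubated at 37 °C with substrate at 2–200 μM in 100 mM potassium phosphate pH 7.4 with NADPH-generating system, 1% methanol. Stopped with ice-cold methanol, demethylated metabolite quantified by UFLC-DAD. Km and Vmax from nonlinear regression; CLint = Vmax/Km. Three experiments in duplicate.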

HepG2 = assay: Cytotoxicity against human HepG2 cells at 300 uM by CCK-8 assay; type: cell-based; settings: hepg2, 300 µM
Method in brief: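 HepG2 viability after exposure measured with CCK-8 kit. Cells grown in complete DMEM with 10% FCS.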

[6] = Drug metabolism in S9 fractions (unknown origin) assessed as benzoic acid (6R,7S)-2,6,10-trihydroxy-1,3,11,12-tetramethoxy-6,7-dimethyl-5,6,7,8-tetrahydro-dibenzo[a,c]cycloocten-5-yl ester formation in presence of UDP-glucuronic acid by UFLC-DAD analysis; type: ADME, subcellular, S9 fraction
[7] = Drug metabolism in s9 fractions (unknown origin) assessed as benzoic acid (6R,7S)-2,6,10-trihydroxy-1,3,11,12-tetramethoxy-6,7-dimethyl-5,6,7,8-tetrahydro-dibenzo[a,c]cycloocten-5-yl ester formation in presence of 3'-phosphoadenosine-5'-phosphosulfate by UFLC-DAD analysis; type: ADME, subcellular, S9 fraction
[8] = Drug metabolism in human liver microsomes assessed as Km for 2-O-demethylation; type: ADME, microsome
Method in brief: (§4)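 Pooled HLM at 0.4 mg/mL incubated 20 min at 37 °C with substrate at 2, 5, 10, 20, 50, 100, 200 μM. Buffer was 100 mM potassium phosphate pH 7.4 with an NADPH-generating system, methanol 1% (v/v) final, 3 min preincubation. Reaction stopped with ice-cold methanol; 2-O-demethylated metabolite read by UFLC-DAD. Apparent Km and Vmax from nonlinear regression; three experiments in duplicate.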

[9] = Intrinsic clearance in human liver microsomes assessed per mg liver microsome; type: ADME
Method in brief: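 HLM at 0.4 mg/mL, 20 min at 37 °C, in 100 mM potassium phosphate pH 7.4 with NADPH-generating system (1 mM NADP+, 10 mM glucose-6-phosphate, 1 unit/mL G6PDH, 4 mM MgCl2). Substrate at 2–200 μM, 1% methanol. Km and Vmax from nonlinear regression. CLint = Vmax/Km. Three experiments in duplicate, mean ± SD.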

Cytochrome P450 3A5 [10] = biological target: T1, Cytochrome P450 3A5; assay: Substrate activity at CYP3A5 in human liver microsomes assessed as enzyme-mediated benzoic acid (6R,7S)-2,6,10-trihydroxy-1,3,11,12-tetramethoxy-6,7-dimethyl-5,6,7,8-tetrahydro-dibenzo[a,c]cycloocten-5-yl ester formation at 5 uM by LC-MS/MS analysis; type: ADME
[11] = Drug metabolism in s9 fractions (unknown origin) assessed as benzoic acid (6R,7S)-2,6,10-trihydroxy-1,3,11,12-tetramethoxy-6,7-dimethyl-5,6,7,8-tetrahydro-dibenzo[a,c]cycloocten-5-yl ester formation in presence of S-adenosyl-L-methionine by UFLC-DAD analysis; type: ADME, subcellular, S9 fraction
Cytochrome P450 3A4 [12] = biological target: T2, Cytochrome P450 3A4; assay: Substrate activity at recombinant human CYP3A4 expressed in bactosomes assessed as intrinsic clearance by measuring ratio of Vmax/Km for 2-O-demethylation assessed per pmol protein; type: ADME; settings: recombinant enzyme; method in brief: as §3
Cytochrome P450 3A4 [13] = biological target: Cytochrome P450 3A4 (Homo sapiens, UniProt P08684, L210F); assay: as §1, with “CYP3A4 L210F” for “CYP3A5 F210L”, “analysis” for “analysis relative to”, “CYP3A4” for “CYP3A5”; type: cell-based; settings: 1 h; method in brief: as §2
Chain of Cytochrome P450 3A4 (Homo sapiens, UniProt P08684, L210F) (P08684 2-503 L210F limits assumed): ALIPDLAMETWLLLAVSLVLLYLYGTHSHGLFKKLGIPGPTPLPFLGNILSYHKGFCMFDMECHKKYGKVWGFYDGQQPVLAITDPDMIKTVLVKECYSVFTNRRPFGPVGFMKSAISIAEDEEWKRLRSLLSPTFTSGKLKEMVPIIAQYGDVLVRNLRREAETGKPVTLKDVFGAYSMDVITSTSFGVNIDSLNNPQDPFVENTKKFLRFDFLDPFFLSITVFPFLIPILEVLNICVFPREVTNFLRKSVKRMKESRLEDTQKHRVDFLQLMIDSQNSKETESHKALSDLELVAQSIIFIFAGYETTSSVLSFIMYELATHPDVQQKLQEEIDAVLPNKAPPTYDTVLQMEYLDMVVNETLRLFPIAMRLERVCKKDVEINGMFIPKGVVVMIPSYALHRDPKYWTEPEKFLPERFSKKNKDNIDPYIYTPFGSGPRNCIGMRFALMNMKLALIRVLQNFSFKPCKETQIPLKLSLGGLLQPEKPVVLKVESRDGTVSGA

Cytochrome P450 3A5 [14] = biological target: T1, Cytochrome P450 3A5; assay: Substrate activity at CYP3A5 in human HepG2 cell s9 fractions assessed as enzyme-mediated benzoic acid (6R,7S)-2,6,10-trihydroxy-1,3,11,12-tetramethoxy-6,7-dimethyl-5,6,7,8-tetrahydro-dibenzo[a,c]cycloocten-5-yl ester formation at 50 uM after 60 mins by LC-MS/MS analysis; type: ADME, S9 Fraction; settings: s9, 1 h
Method in brief: (§5)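 HepG2 or Caco-2 cells grown to 90% confluence in 75 cm2 flasks, trypsinized, sonicated in ice-cold PBS. S9 taken as the 9000g 20-min supernatant, protein by BCA. Incubated with 50 μM substrate and NADPH-generating system, pH 7.4 phosphate, 37 °C for 60 min. Stopped with ice-cold methanol, then centrifuged.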

Cytochrome P450 3A5 [15] = biological target: T1, Cytochrome P450 3A5; assay: Substrate activity at CYP3A5 in human Caco2 cell s9 fractions assessed as enzyme-mediated benzoic acid (6R,7S)-2,6,10-trihydroxy-1,3,11,12-tetramethoxy-6,7-dimethyl-5,6,7,8-tetrahydro-dibenzo[a,c]cycloocten-5-yl ester formation at 50 uM after 60 mins by LC-MS/MS analysis; type: ADME, S9 Fraction; settings: s9, 1 h; method in brief: as §5
[16] = Drug metabolism in human liver microsomes assessed as Vmax for 2-O-demethylation; type: ADME, microsome; method in brief: as §4
[17] = substrate: COc1cc2c(c(OC)c1OC)-c1c(cc(O)c(OC)c1OC)C[C@H](C)[C@](C)(O)[C@H]2OC(=O)c1ccccc1; assay: Substrate activity at recombinant human CYP3A5 expressed in bactosomes assessed as Km for 2-O-demethylation after 5 mins by Eadie-Hofstee plot method; type: ADME
Method in brief: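 Bactosome rhCYP3A5 (20 nM, coexpressed with human NADPH-P450 reductase) incubated 5 min at 37 °C with substrate 2–200 μM in 100 mM potassium phosphate pH 7.4 with NADPH-generating system, final methanol 1%. Reaction stopped with ice-cold methanol. Metabolite measured by UFLC-DAD. Apparent Km from nonlinear regression, plotted as Eadie–Hofstee. Three independent experiments in duplicate, mean ± SD.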

| Molecule | Drug metabolism (Cytochrome P450 3A5 [1]) | Drug metabolism (Cytochrome P450 3A4 [2]) | other results |
| --- | --- | --- | --- |
| COc1cc2c(c(OC)c1OC)-c1c(cc3c(c1OC)OCO3)C[C@H](C)[C@@](C)(O)C2OC(=O)c1ccccc1 (stereo partly specified) | Metabolite_Notdetected | Metabolite_Notdetected |  |
| COc1cc2c(c(OC)c1OC)-c1c(cc(OC)c(OC)c1OC)C[C@](C)(O)[C@@H](C)C2 [SCHIZANDRIN] | 1 to 3 pmol/min | >= 30 pmol/min |  |
| COc1cc2c(c(OC)c1OC)-c1c(cc3c(c1OC)OCO3)C[C@H](C)[C@@](C)(O)C2 [BESIGOMSIN] | 1 to 3 pmol/min | 10 to 15 pmol/min |  |
| COc1cc2c(c(O)c1OC)-c1c(cc(OC)c(OC)c1OC)C[C@H](C)[C@H](C)C2 | 4 to 9 pmol/min | 10 to 15 pmol/min |  |
| COc1c2c(cc3c1-c1c(cc4c(c1OC)OCO4)C[C@H](C)[C@H](C)C3)OCO2 [SCHISANDRIN C] | Metabolite_Notdetected | Metabolite_Notdetected |  |
| COc1cc2c(c(OC)c1OC)-c1c(cc3c(c1OC)OCO3)C(OC(=O)c1ccccc1)[C@](C)(O)[C@@H](C)C2 (stereo partly specified) | 1 to 3 pmol/min | 4 to 9 pmol/min |  |
| COc1cc2c(c(OC)c1OC)-c1c(cc(O)c(OC)c1OC)C[C@H](C)[C@](C)(O)[C@H]2OC(=O)c1ccccc1 | >= 30 pmol/min | 1 to 3 pmol/min | fold change (FC) (Cytochrome P450 3A5 [3]): 2.1; Drug metabolism [4]: Metabolite_Notdetected; Ratio (Cytochrome P450 3A5 [5]): 10.7 µL/min/pmol; Activity (HepG2): Non-Toxic; Drug metabolism [6]: Metabolite_Notdetected; Drug metabolism [7]: Metabolite_Notdetected; Km [8]: 4.95 µM; microsomal CLint [9]: 50.2 µL/min/mg; Drug metabolism (Cytochrome P450 3A5 [10]): 23.2 to 159 pmol/min/mg; Drug metabolism [11]: Metabolite_Notdetected; Ratio (Cytochrome P450 3A4 [12]): 0.46 µL/min/pmol; fold change (FC) (Cytochrome P450 3A4 [13]): 2.6; Drug metabolism (Cytochrome P450 3A5 [14]): Metabolite_Detected; Drug metabolism (Cytochrome P450 3A5 [15]): Metabolite_Detected; Vmax [16]: 248.5 pmol/min/mg |
| COc1cc2c(c(OC)c1OC)-c1c(cc3c(c1OC)OCO3)C[C@H](C)[C@H](C)C2 [WUWEIZISU B] | Metabolite_Notdetected | Metabolite_Notdetected |  |
| C/C=C(/C)C(=O)OC1c2cc(OC)c(OC)c(OC)c2-c2c(cc3c(c2OC)OCO3)C[C@H](C)[C@@]1(C)O (stereo partly specified) | Metabolite_Notdetected | Metabolite_Notdetected |  |
| COc1c(O)cc2c(c1OC)-c1c(cc(O)c(OC)c1OC)C(O)[C@@H](C)[C@@H](C)C2 (stereo partly specified) | 1 to 3 pmol/min | 4 to 9 pmol/min |  |
| COc1cc2c(c(OC)c1OC)-c1c(cc(OC)c(OC)c1OC)C[C@H](C)[C@H](C)C2 [SCHISANDRIN A] | 10 to 15 pmol/min | 16 to 29 pmol/min |  |
| COc1cc2c(c(OC)c1OC)-c1c(cc3c(c1OC)OCO3)C[C@H](C)[C@@](C)(O)C2O (stereo partly specified) | 1 to 3 pmol/min | 4 to 9 pmol/min |  |
| B1 |  |  | Km [17]: 5.9 µM; Vmax [17]: 6.34e-05 µmol/min |
